Assay [1] concerns the target T1, 2-5A-dependent ribonuclease (Homo sapiens) (UniProt Q05823).
T1 sequence (whole entry): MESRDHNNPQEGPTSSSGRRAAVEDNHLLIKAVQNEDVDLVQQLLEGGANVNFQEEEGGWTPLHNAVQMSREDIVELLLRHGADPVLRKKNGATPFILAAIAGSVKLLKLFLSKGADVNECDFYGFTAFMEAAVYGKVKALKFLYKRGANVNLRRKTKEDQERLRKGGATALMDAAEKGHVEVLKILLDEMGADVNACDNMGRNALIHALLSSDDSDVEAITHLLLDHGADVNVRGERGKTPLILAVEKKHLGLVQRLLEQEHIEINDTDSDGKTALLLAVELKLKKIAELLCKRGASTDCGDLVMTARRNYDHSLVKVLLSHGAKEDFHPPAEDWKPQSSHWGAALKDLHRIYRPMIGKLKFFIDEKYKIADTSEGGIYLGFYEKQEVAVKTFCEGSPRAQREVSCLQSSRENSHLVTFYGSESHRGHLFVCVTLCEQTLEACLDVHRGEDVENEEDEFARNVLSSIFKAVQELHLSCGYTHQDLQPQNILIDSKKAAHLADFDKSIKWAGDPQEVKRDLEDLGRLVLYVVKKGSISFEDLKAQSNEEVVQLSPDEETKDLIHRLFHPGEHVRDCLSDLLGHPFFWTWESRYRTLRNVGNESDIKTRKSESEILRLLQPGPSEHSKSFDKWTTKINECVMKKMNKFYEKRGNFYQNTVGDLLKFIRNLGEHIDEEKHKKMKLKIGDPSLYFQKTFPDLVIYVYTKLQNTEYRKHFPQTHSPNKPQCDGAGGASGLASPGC
The assay is described as follows: Inhibition of recombinant full length H-RNAase L (1 to 741 residues) expressed in Escherichia coli BL21 (DE3) using 5'-FAM-UAA-UCA-AAU-UCU-UAU-UUG-CCC-CAU-UUU-UUU-GGU-UUA-BHQ-1-3' as substrate incubated for 60 min by FRET assay. The gist of the method:
(§1)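 FRET cleavage assay. Recombinant RNase L (10 nM human or 2.5 nM porcine, final) was preincubated 10 min on ice with graded compound in 25 mM Tris pH 7.4, 100 mM KCl, 10 mM MgCl2, 2.5 mM DTT and 0.5 nM 2-5A. FAM/BHQ1 RNA probe was added and the mix held 1 h at room temperature. Read at ex 480/em 535 nm; triplicates; IC50 from dose-response.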

For assay [2], the species on record is Sus scrofa. The assay is described as follows: Inhibition of recombinant full length P-RNAase L (1 to 743 residues) expressed in Escherichia coli BL21 (DE3) using 5'-FAM-UAA-UCA-AAU-UCU-UAU-UUG-CCC-CAU-UUU-UUU-GGU-UUA-BHQ-1-3' as substrate incubated for 60 min by FRET assay. An outline of the steps: as §1
Assay [3] in a line: (§2) Inhibition of recombinant full length P-RNAase L (1 to 743 residues)expressed in Escherichia coli BL21 (DE3) assessed as inhibition rate in presence of 2-5A AND ATP/MgCl2 by STD-NMR spectroscopy. Details: species or system Sus scrofa.
Assay [4] concerns the target T2, 2-5A-dependent ribonuclease (Homo sapiens, UniProt Q05823).
T2 sequence (Q05823 whole entry): T1 sequence (whole entry)
The assay is described as follows: Inhibition of recombinant full length H-RNAase L (1 to 741 residues) expressed in Escherichia coli BL21 (DE3) assessed as inhibition rate in presence of 2-5A and ATP/MgCl2 by STD-NMR spectroscopy.

The species named for assay [5] is Sus scrofa. The description is as §2. The settings on record: time 60.0 min.
A short description of assay [6]: Inhibition of P-RNAase L K164E mutant expressed in Escherichia coli BL21 (DE3) assessed as inhibition rate. Details: species or system Sus scrofa.
A short description of assay [7]: Inhibition of full length P-RNAase L expressed in Escherichia coli BL21 (DE3) assessed as inhibition rate incubated for 15 min in presence of 1 nM 2-5A for 15 mins by Coomassie staining based SDS-PAGE analysis. Details: species or system Sus scrofa.
Assay [8] is described as follows: Inhibition of full length P-RNAase L expressed in Escherichia coli BL21 (DE3) assessed as inhibition rate incubated for 15 min in presence of 5 nM 2-5A for 15 mins by Coomassie staining based SDS-PAGE analysis. Further details: species or system Sus scrofa.
Assay [9] can be described thus: Inhibition of full length P-RNAase L expressed in Escherichia coli BL21 (DE3) assessed as inhibition rate incubated for 15 min in presence of 20 nM 2-5A for 15 mins by Coomassie staining based SDS-PAGE analysis. Details: species or system Sus scrofa.
Assay [10] concerns the target T2, 2-5A-dependent ribonuclease. Briefly: Inhibition of full length H-RNAase L expressed in Escherichia coli BL21 (DE3) assessed as inhibition rate incubated for 15 min in presence of 1 nM 2-5A for 15 mins by Coomassie staining based SDS-PAGE analysis.
Assay [11] shares this target. The assay is described as follows: Inhibition of full length H-RNAase L expressed in Escherichia coli BL21 (DE3) assessed as inhibition rate incubated for 15 min in presence of 5 nM 2-5A for 15 mins by Coomassie staining based SDS-PAGE analysis.
The target is the same in assay [12]. The assay is described as follows: Inhibition of full length H-RNAase L expressed in Escherichia coli BL21 (DE3) assessed as inhibition rate incubated for 15 min in presence of 20 nM 2-5A for 15 mins by Coomassie staining based SDS-PAGE analysis.
The nature of assay [13]: Inhibition of wild type P-RNAase L expressed in Escherichia coli BL21 (DE3) assessed as inhibition rate. Further details: species or system Sus scrofa.
Assay [14] can be described thus: Inhibition of P-RNAase L R353E mutant expressed in Escherichia coli BL21 (DE3) assessed as inhibition rate. Further details: species or system Sus scrofa.
Assay [15] concerns the target T1, 2-5A-dependent ribonuclease (Homo sapiens). Briefly: Inhibition of RNAase L in human A549 cells assessed as rRNA cleavage pretreated at 30 uM for 4 hrs followed by treated with 20 uM 2-5A by […] analysis. Format: cell-based. The gist of the method:
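A549 cells were grown 16 h in RPMI with 10% FBS, then given inhibitor at 3, 10, 30 or 100 μM in fresh medium for 4 h. Trimeric 2-5A (20 μM) was then transfected with lipofectamine 2000 with inhibitor still present, for 2 h more. rRNA cleavage was read from total RNA on Bioanalyzer chips. NP40 lysates were western-blotted for RNase L and beta-actin.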
(In western blotting, separated proteins are transferred to a membrane and probed.)

For assay [16], the species on record is Sus scrofa. The assay is described as follows: Suppression of 2-5A-induced full length P-RNase L oligomerization in presence of upto 2 uM 2-5A at 40 uM by SDS-PAGE analysis. The gist of the method: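 Full-length porcine RNase L (0.8 μM) with 5 mM MgCl2 was held 15 min on ice with or without inhibitor, then 15 min on ice with 2-5A. It was cross-linked with dimethyl suberimidate in triethanolamine (pH 8.5) for 1 h at room temperature. Samples were boiled in SDS loading buffer, run on 4-12% SDS-PAGE and stained with Coomassie.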

pIC50: −log10 of the molar value. The source made the active and inactive calls. The calls are words filed in the database; no cut-off is given here.

As for `C[S+]([O-])c1sc(Cl)c2c1C(=O)CCC2` (stereo not drawn), the inhibition result in assay [1] and in [2] was “Active” throughout.

As to `O=c1c(O)c(-c2cc(O)c(O)c(O)c2)oc2cc(O)cc(O)c12` [MYRICETIN], the pIC50 in assay [3] was 3.76; in assay [4], 3.58.

`CCCCOC(=O)c1ccc(O)cc1` [BUTYLPARABEN]: the inhibition result in [5] is “inactive”. Further, the pIC50 in assay [4] was 2.62. Further, in [1], the inhibition entry was “Active”.

For the compound `Cc1cc(C(=O)O)cc(Cl)n1`, the inhibition entry in assay [1] and in [2] was “Active” each time.

`Oc1ccc(Sc2ccc(O)cc2)cc1`: the inhibition result in assay [1] and in assay [2] was “Active” throughout.

`O=C(O)c1ccc(Cl)nc1Cl`: the inhibition result in [1] and in assay [2] was “Active” throughout.

Turning to `O=c1c(O[C@@H]2O[C@H](CO)[C@H](O)[C@H](O)[C@H]2O)c(-c2ccc(O)c(O)c2)oc2cc(O)cc(O)c12` [HYPEROSIDE], the pIC50 in assay [6] is 5.99; in assay [4], 5.79; in assay [7] it was 5.83; in assay [8], 5.85; in assay [9], 5.85; in assay [10], 5.87. In addition, the pIC50 in assay [11] is 5.88; in assay [12], 5.85; in assay [13], 6.05; in [14], 6.19. Also, in assay [15], the result was inactive. Moreover, in assay [16], the inhibition result is “inactive”.

With `O=c1cc(-c2ccc(O)cc2)oc2c([C@@H]3O[C@H](CO)[C@@H](O)[C@H](O)[C@H]3O)c(O)cc(O)c12` [VITEXIN], the figures for the pIC50 in [3] and in [4] were 3.96 and 3.72, respectively. Besides, the outcome in [15] was inactive.

As a reminder, the pIC50 is the IC50 on a negative log10 scale, so that one unit is a factor of ten.
